According to publication PMC5839499 (Biomolecules & Therapeutics, 2018):
Entries after “also recorded” stand apart in the source; their conditions may differ. Values belong to the compound of their own block, whether it stands above or below them.

Columns and labels:
[1] = test system: HIT-T15, GLUTag, and HepG2; test: Cytotoxicity assay; assay type: cell-based; conditions: MTT, 48 h
Procedure, shortened: (§1)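 MTT assay. Cells were seeded at 2–3×10⁴ cells/well and cultured 24 h. Test compound was added at a final 0.1–100 μM for 48 h. MTT (5 mg in PBS, pH 7.2) was added for 4 h at 37°C, then DMSO. Absorbance was read at 540 nm; % viability = treated/untreated absorbance ×100; n=3.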

Cytotoxicity assay [2] = assay type: cell-based; conditions: mouse, GLUTag L cells
Procedure, shortened: as §1

human GPR119 = biological target: T1, human GPR119 (Homo sapiens, UniProt Q8TDV5); test: cAMP accumulation assay; assay type: cell-based
T1 sequence (Q8TDV5 1-335): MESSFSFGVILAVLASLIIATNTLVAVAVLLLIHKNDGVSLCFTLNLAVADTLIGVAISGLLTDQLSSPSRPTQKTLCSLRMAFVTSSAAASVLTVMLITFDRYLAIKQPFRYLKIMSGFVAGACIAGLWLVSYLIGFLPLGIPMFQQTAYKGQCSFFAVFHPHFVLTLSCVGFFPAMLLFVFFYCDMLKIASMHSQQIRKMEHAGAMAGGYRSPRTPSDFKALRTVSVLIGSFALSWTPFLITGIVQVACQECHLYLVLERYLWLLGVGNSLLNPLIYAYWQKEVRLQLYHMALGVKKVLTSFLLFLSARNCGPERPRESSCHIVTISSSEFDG
Procedure, shortened: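 CHO-K1 cells carry doxycycline-inducible human GPR119 and a CRE-driven beta-lactamase reporter. Cells were seeded at 10⁴ cells/well, induced with doxycycline 1 ug/mL, and treated 5 h with test compound at varying concentrations (DMSO stocks diluted in medium). cAMP was read by ratiometric FRET beta-lactamase substrate, in triplicate per concentration, from ≥3 independent experiments.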

Cytotoxicity assay [3] = assay type: cell-based; conditions: human, HepG2 cells
Procedure, shortened: as §1

HIT-T15 cells = test: Insulin release assay; assay type: cell-based, hamster
Procedure, shortened: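 HIT-T15 cells were seeded at 2×10⁵ cells/well and grown 48 h. They were washed in Krebs-Ringer bicarbonate buffer (pH 7.4, 0.2% BSA) and preincubated 60 min at 37°C with 5 mM glucose. Stimulation was with 0.1 uM test compound at 15 mM glucose, 60 min, 37°C; GSIS used 100 nM at 0, 3 and 15 mM glucose, 1 h. Supernatant insulin was measured by ELISA in triplicate.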

normal C57BL/6J mice [4] = test: Oral glucose tolerance test, single administration in normal mice; assay type: in vivo
[5] = Pharmacokinetics of YH18968 in normal mice; assay type: in vivo, C57BL/6J mice; conditions: male, C57BL/6J, mouse, plasma
Procedure, shortened: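 Overnight-fasted 8-week-old male C57BL/6J mice, with free access to water, received 1 mg/kg iv via tail vein or oral doses of 1, 10 and 100 mg/kg as a suspension in 0.5% methyl cellulose; n=2 per time point. Plasma underwent protein precipitation and LC-MS/MS quantification. Parameters, including F, came from non-compartmental analysis.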

[6] = Aqueous solubility in the buffer; assay type: physicochemical
GLUTag cells = test: GLP-1 release assay; assay type: cell-based, murine
Procedure, shortened: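 GLUTag cells (DMEM, 10% FBS) were seeded at 10⁵ cells/well and grown 48 h. They were washed twice with serum-free DMEM, then exposed to 0.1 uM test compound in serum-free DMEM at 37°C for 120 min. Supernatant was clarified by 5-min centrifugation, and GLP-1 was measured by ELISA in triplicate.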

normal C57BL/6J mice [7] = test: Blood active GLP-1 levels after single oral administration in normal mice; assay type: in vivo; conditions: 10 mg/kg oral, 30 minutes after administration, overnight-fasted mice
Procedure, shortened: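 Overnight-fasted male C57BL/6J mice (n=6) got a single oral dose of test compound, alone or with linagliptin (1 mg/kg). The control got 0.5% methyl cellulose vehicle. Blood was drawn 30 min after dosing, and active GLP-1 was measured against the vehicle group.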

DIO mice = test: Oral glucose tolerance test, repeat administration for 4 weeks in DIO mice; assay type: in vivo
Procedure, shortened: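 17-week-old male DIO mice were dosed orally once daily for 4 weeks with vehicle (0.5% methyl cellulose), test compound, MBX2982 10 mg/kg, linagliptin 1 mg/kg, or combinations. OGTT was run on days 1 and 29 in overnight-fasted mice: dose, then an oral 2 g/kg glucose bolus 30 min later. Tail-vein glucose was read by glucometer at 0–120 min, and AUC0–2h was calculated.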

Structure (SMILES): CCc1cnc(N2CCC(c3nc(COc4ccc(-n5cnnn5)cc4)cs3)CC2)nc1 [MBX2982, reference compound]
concentration up to which cytotoxicity was not observed [1]: 1000 nM
CC50 at 48 h (Cytotoxicity assay [2]): 12200 nM
EC50 (human GPR119): 11.2 nM
CC50 at 48 h (Cytotoxicity assay [3]): 15900 nM

AUC(0-inf) ([5]; iv, 1 mg/kg): 1620 ng·h/mL
AUC(0-t) ([5]; iv, 1 mg/kg): 1380 ng·h/mL
MRT ([5]; iv, 1 mg/kg): 3.4 h
Vd ([5]; iv, 1 mg/kg): 2.11 L/kg
clearance ([5]; iv, 1 mg/kg): 10.3 mL/min/kg
Tmax ([5]; po): 0.5 h
bioavailability ([5]; po): 4.8 to 40%
AUC(0-inf) ([5]; po, 1 mg/kg): 720 ng·h/mL
AUC(0-t) ([5]; po, 1 mg/kg): 550 ng·h/mL
Cmax ([5]; po, 1 mg/kg): 169 ng/mL
Tmax ([5]; po, 1 mg/kg): 0.5 h
bioavailability ([5]; po, 1 mg/kg): 40%
half-life ([5]; po, 1 mg/kg): 3.1 h
AUC(0-inf) ([5]; po, 10 mg/kg): 2960 ng·h/mL
AUC(0-t) ([5]; po, 10 mg/kg): 2470 ng·h/mL
Cmax ([5]; po, 10 mg/kg): 760 ng/mL
Tmax ([5]; po, 10 mg/kg): 0.5 h
bioavailability ([5]; po, 10 mg/kg): 18%
half-life ([5]; po, 10 mg/kg): 2.6 h
AUC(0-inf) ([5]; po, 100 mg/kg): 15800 ng·h/mL
AUC(0-t) ([5]; po, 100 mg/kg): 6540 ng·h/mL
Cmax ([5]; po, 100 mg/kg): 1470 ng/mL
Tmax ([5]; po, 100 mg/kg): 0.5 h
bioavailability ([5]; po, 100 mg/kg): 4.8%
half-life ([5]; po, 100 mg/kg): 9.2 h
EC50 (human GPR119): 2.8 nM
potency on human GPR119 relative to MBX2982 (human GPR119; more potent than MBX2982 (EC50 11.2 nM, same assay)): approximately 4 fold
potency of human GPR119 activation relative to MBX2982 (human GPR119; more potent than the reported effect of MBX2982 (EC50 8.33 nM, HEK293)): approximately 3 fold
aqueous solubility [6]: poor
EC50 (GLUTag cells; Mus musculus, GLUTag, read-out: EC50, GLP-1 secretion): 0.1 nM
Structure (SMILES): CC(C)c1nc(N2CCN(c3ncc(-c4ccc(-n5cnn([C@H]6CCOC6)c5=O)c(F)c4)cc3C#N)CC2)no1 [YH18968, (S)-5-(3-fluoro-4-(5-oxo-1-(tetrahydrofuran-3-yl)-1,5-dihydro-4H-1,2,4-triazol-4-yl)phenyl)-2-(4-(5-isopropyl-1,2,4-oxadiazol-3-yl)piperazin-1-yl)nicotinonitrile]
concentration up to which cytotoxicity was not observed [1]: 5000 nM
glucose-stimulated insulin secretion (GSIS) (HIT-T15 cells; 100 nM, 3 and 15 mM glucose, 1 h): enhanced in a glucose-dependent manner
insulin release without glucose (HIT-T15 cells; 100 nM, cells incubated without glucose, 1 h): no effect
insulin secretion (HIT-T15 cells; HIT-T15 cell, 0.1 uM, 15 mM glucose, 60 min): 1.9 fold
AUC for blood glucose in OGTT versus vehicle control (normal C57BL/6J mice [4]; single oral 0.1, 1, and 10 mg/kg, dose-dependent): significantly lowered
glucose lowering effect compared with 30 mg/kg of MBX2982 (normal C57BL/6J mice [4]; single oral 1 and 10 mg/kg): more potent glucose lowering effects
GLP-1 secretion (GLUTag cells; GLUTag cell, 0.1 uM, 120 min): 2.3 fold
increase of active GLP-1 levels compared to the vehicle control (normal C57BL/6J mice [7]): 2.7 fold
AUC for blood glucose in OGTT versus vehicle control, day 1 (DIO mice; 1 mg/kg oral once daily, day 1, DIO mice): significantly lowered; also recorded: significant decrease
glucose lowering effect compared with 10 mg/kg of MBX2982, day 1 (DIO mice; 1 mg/kg oral, day 1, DIO mice): more potent glucose lowering effect

Structure (SMILES): CC#CCn1c(N2CCC[C@@H](N)C2)nc2c1c(=O)n(Cc1nc(C)c3ccccc3n1)c(=O)n2C [linagliptin, reference compound]
AUC blood glucose level in OGTT (DIO mice; 1 mg/kg of linagliptin, DIO mice): near normal range
